Source: ChEMBL document CHEMBL1649384, “Synthesis and antiproliferative activity of novel symmetrical alkylthio- and alkylseleno-imidocarbamates” (Eur J Med Chem, 2011)

Assays:
MCF7 [1] = experiment: Cytotoxicity against human MCF7 cells after 72 hrs by MTT assay; type: functional; details: MCF7, 72 h
Summary of the method: (§1)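 Cells seeded per well: Hep-G2 1×10⁴, HT-29 4×10³, K-562 4×10³, MCF-7 1.2×10⁴, MCF-10A 7×10³, PC-3 2×10³. MCF-10A were grown in supplemented MEBM at 37 °C, 5% CO₂. Five concentrations were tested between 0.01 and 100, with 72 h exposure. Formazan was read by A590. GI₅₀ was taken relative to untreated controls, from at least three independent experiments.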

HT-29 [2] = experiment: Cytotoxicity against human HT-29 cells after 72 hrs by MTT assay; type: functional; details: HT-29, 72 h; for CC50: read-out: LC50 (the source's name); summary of the method: as §1
K562 = experiment: Cytotoxicity against human K562 cells after 72 hrs by MTT assay; type: functional; details: K562, 72 h; for CC50: read-out: LC50 (the source's name); summary of the method: as §1
HepG2 = experiment: Cytotoxicity against human HepG2 cells after 72 hrs by MTT assay; type: functional; details: HepG2, 72 h; for CC50: read-out: LC50 (the source's name); summary of the method: as §1
PC-3 [3] = experiment: Cytotoxicity against human PC3 cells after 72 hrs by MTT assay; type: functional; details: PC-3, 72 h; for CC50: read-out: LC50 (the source's name); summary of the method: as §1
[4] = Cytotoxicity against human MCF10A cells after 72 hrs by MTT assay; type: cell-based, MCF-10A; details: for GI50 at 72 h: MCF10A cells; for LC50 / TGI: mcf-10a, 72 h; summary of the method: as §1
PC-3 [5] = experiment: Cytotoxicity against human PC3 cells after 72 hrs by CV method; type: functional; details: PC-3, 72 h
Summary of the method: (§2)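 Crystal violet check of the MTT data: eight concentrations between 0.01 and 100, with 72 h exposure. Cells were fixed in 4% formaldehyde for at least 20 min, then stained with 0.1% crystal violet for 30 min. GI₅₀ is the concentration halving growth relative to untreated controls.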

HT-29 [6] = experiment: Cytotoxicity against human HT-29 cells after 72 hrs by CV method; type: functional; details: HT-29, 72 h; summary of the method: as §2
MCF7 [7] = experiment: Induction of apoptosis in human MCF7 cells assessed as apoptotic cells at 15 uM after 48 hrs by TUNEL assay; type: functional
Summary of the method: (§3)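 TUNEL (Apo-Direct) on MCF-7 cells treated with compound or vehicle, with camptothecin as positive control. Cells were fixed in paraformaldehyde and then ethanol, labelled with FITC-dUTP for 1 h at 37 °C, counterstained with PI/RNase, and analysed by flow cytometry. Read-out is % apoptotic cells, mean ± SEM of three independent experiments in duplicate wells.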

MCF7 [8] = experiment: Induction of apoptosis in human MCF7 cells assessed as accumulation at subG1 phase at 15 uM after 24 hrs by DNA flow cytometric assay; type: functional
Summary of the method: (§4)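 Exponentially growing MCF-7 cells were given compound or vehicle, with camptothecin as positive control. Cells were fixed in 1% paraformaldehyde in PBS pH 7.4 on ice for 1 h, then in 70% ethanol at −20 °C for 30 min. They were stained with PI/RNase for 30 min at RT in the dark. DNA content was measured by flow cytometry as % of total cells. Mean ± SEM of three independent experiments, duplicate wells.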

MCF7 [9] = experiment: Induction of apoptosis in human MCF7 cells assessed as accumulation at G0/G1 phase at 15 uM after 24 hrs by DNA flow cytometric assay; type: functional; summary of the method: as §4
MCF7 [10] = experiment: Induction of apoptosis in human MCF7 cells assessed as accumulation at S phase at 15 uM after 24 hrs by DNA flow cytometric assay; type: functional; summary of the method: as §4
MCF7 [11] = experiment: Induction of apoptosis in human MCF7 cells assessed as accumulation at G2/M phase at 15 uM after 24 hrs by DNA flow cytometric assay; type: functional; summary of the method: as §4
MCF7 [12] = experiment: Induction of apoptosis in human MCF7 cells assessed as accumulation at subG1 phase at 15 uM after 48 hrs by DNA flow cytometric assay; type: functional; summary of the method: as §4
MCF7 [13] = experiment: Induction of apoptosis in human MCF7 cells assessed as accumulation at G0/G1 phase at 15 uM after 48 hrs by DNA flow cytometric assay; type: functional; summary of the method: as §4
MCF7 [14] = experiment: Induction of apoptosis in human MCF7 cells assessed as accumulation at S phase at 15 uM after 48 hrs by DNA flow cytometric assay; type: functional; summary of the method: as §4
MCF7 [15] = experiment: Induction of apoptosis in human MCF7 cells assessed as accumulation at G2/M phase at 15 uM after 48 hrs by DNA flow cytometric assay; type: functional; summary of the method: as §4
MCF7 [16] = experiment: Induction of apoptosis in human MCF7 cells assessed as apoptotic cells at 15 uM after 24 hrs by TUNEL assay; type: functional; summary of the method: as §3

CS/C(=N\C(=O)c1cnc2ccccc2c1)NC(=O)c1cnc2ccccc2c1
GI50 (MCF7 [1]): 23.9 µM
LC50 (MCF7 [1]): > 100 µM
TGI (MCF7 [1]): > 100 µM
GI50 (HT-29 [2]): > 100 µM
TGI (HT-29 [2]): > 100 µM
CC50 (HT-29 [2]): > 100 µM
GI50 (K562): 65.8 µM
TGI (K562): > 100 µM
CC50 (K562): > 100 µM
GI50 (HepG2): 57.6 µM
TGI (HepG2): > 100 µM
CC50 (HepG2): > 100 µM
GI50 (PC-3 [3]): 76.3 µM
TGI (PC-3 [3]): > 100 µM
CC50 (PC-3 [3]): > 100 µM
GI50 at 72 h [4]: 0.5 µM
LC50 [4]: 82.19 µM
TGI [4]: 42.17 µM

C[Se]/C(=N\C(=O)c1cnc2ccccc2c1)NC(=O)c1cnc2ccccc2c1
GI50 (MCF7 [1]): 0.66 µM
LC50 (MCF7 [1]): 60.7 µM
TGI (MCF7 [1]): 8.03 µM
GI50 (HT-29 [2]): 0.2 µM
TGI (HT-29 [2]): > 100 µM
CC50 (HT-29 [2]): > 100 µM
GI50 (K562): 3.8 µM
TGI (K562): 29.9 µM
CC50 (K562): 74.8 µM
GI50 (HepG2): 4.16 µM
TGI (HepG2): 23.7 µM
CC50 (HepG2): 87.8 µM
GI50 (PC-3 [3]): 2.33 µM
TGI (PC-3 [3]): 43.6 µM
CC50 (PC-3 [3]): > 100 µM
GI50 at 72 h [4]: 20.3 µM
LC50 [4]: 83.86 µM
TGI [4]: 52.1 µM
GI50 (PC-3 [5]): 1.42 µM
GI50 (HT-29 [6]): 0.46 µM
Activity (MCF7 [7]): 27.19%
Activity (MCF7 [8]): 10.29%
Activity (MCF7 [9]): 73.06%
Activity (MCF7 [10]): 8.1%
Activity (MCF7 [11]): 7.21%
Activity (MCF7 [12]): 11.34%
Activity (MCF7 [13]): 32.87%
Activity (MCF7 [14]): 32.68%
Activity (MCF7 [15]): 19.97%

CC[C@@]1(O)C(=O)OCc2c1cc1n(c2=O)Cc2cc3ccccc3nc2-1 [CAMPTOTHECIN]
GI50 (MCF7 [1]): 0.01 µM
TGI (MCF7 [1]): 0.16 µM
GI50 (HT-29 [2]): 0.05 µM
TGI (HT-29 [2]): 31.6 µM
CC50 (HT-29 [2]): 31.6 µM
GI50 (K562): 0.06 µM
TGI (K562): 50.1 µM
CC50 (K562): > 100 µM
GI50 (PC-3 [3]): 0.06 µM
TGI (PC-3 [3]): > 100 µM
CC50 (PC-3 [3]): > 100 µM
Activity (MCF7 [16]): 21.25%
Activity (MCF7 [7]): 71.45%
Activity (MCF7 [8]): 10.92%
Activity (MCF7 [9]): 65.62%
Activity (MCF7 [10]): 10.4%
Activity (MCF7 [11]): 11.51%
Activity (MCF7 [12]): 25.73%
Activity (MCF7 [13]): 41.61%
Activity (MCF7 [14]): 16.91%
Activity (MCF7 [15]): 15.15%

C[Se]/C(=N\C(=O)c1cccs1)NC(=O)c1cccs1
GI50 (MCF7 [1]): 0.0034 µM
LC50 (MCF7 [1]): > 100 µM
TGI (MCF7 [1]): 5.64 µM
GI50 (HT-29 [2]): 0.00034 µM
TGI (HT-29 [2]): > 100 µM
CC50 (HT-29 [2]): > 100 µM
GI50 (K562): 6.07 µM
TGI (K562): > 100 µM
CC50 (K562): > 100 µM
GI50 (HepG2): 0.63 µM
TGI (HepG2): 1.5 µM
CC50 (HepG2): 12.5 µM
GI50 (PC-3 [3]): 1.34 µM
TGI (PC-3 [3]): 63 µM
CC50 (PC-3 [3]): > 100 µM
GI50 at 72 h [4]: 9.26 µM
LC50 [4]: 73.51 µM
TGI [4]: 41.14 µM
GI50 (PC-3 [5]): 0.63 µM
GI50 (HT-29 [6]): 9 µM
Activity (MCF7 [16]): 29.35%
Activity (MCF7 [7]): 71.08%
Activity (MCF7 [8]): 9.31%
Activity (MCF7 [9]): 45.32%
Activity (MCF7 [10]): 18.3%
Activity (MCF7 [11]): 23.85%
Activity (MCF7 [12]): 14.14%
Activity (MCF7 [13]): 35.25%
Activity (MCF7 [14]): 25.21%
Activity (MCF7 [15]): 22.74%

CS/C(=N\C(=O)c1cc2ccccc2s1)NC(=O)c1cc2ccccc2s1
GI50 (MCF7 [1]): 9.51 µM
LC50 (MCF7 [1]): 78.5 µM
TGI (MCF7 [1]): 43.4 µM
GI50 (HT-29 [2]): 16.8 µM
TGI (HT-29 [2]): 88.2 µM
CC50 (HT-29 [2]): 88.2 µM
GI50 (K562): 34.7 µM
TGI (K562): 66.6 µM
CC50 (K562): 98.6 µM
GI50 (HepG2): 15.8 µM
TGI (HepG2): 53 µM
CC50 (HepG2): 75.8 µM
GI50 (PC-3 [3]): 8.58 µM
TGI (PC-3 [3]): 39.4 µM
CC50 (PC-3 [3]): 72.5 µM
GI50 at 72 h [4]: 0.02 µM
LC50 [4]: 54.56 µM
TGI [4]: 5.6 µM
